Source: ChEMBL document CHEMBL2062381, “Synthesis and in vitro evaluation of new chloroquine-chalcone hybrids against chloroquine-resistant strain of Plasmodium falciparum” (Bioorg Med Chem Lett, 2012)
Converted amounts (≈) assume the structure as drawn.

Key:
[1] = tested on: Plasmodium falciparum; test: Antimalarial activity against chloroquine-resistant Plasmodium falciparum K1 after 72 hrs by SYBR Green-I based fluorescence assay; assay type: functional, organism-based
Procedure, shortened: (§1)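 Asynchronous culture (>80% rings), 1.0% parasitized cell suspension at 0.8% parasitaemia, exposed to twofold serial dilutions of compound (DMSO stock 5 mg/mL). Incubated 72 h at 37 °C under 5% CO₂ in air. Lysis buffer with SYBR Green I added, then 1 h at 37 °C. Fluorescence read at 485/530 nm. IC₅₀ from logit regression of dose-response curves. Mean of three experiments in triplicate.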

[2] = tested on: Plasmodium falciparum; test: Antimalarial activity against chloroquine-susceptible Plasmodium falciparum 3D7 after 72 hrs by SYBR Green-I based fluorescence assay; assay type: functional, organism-based; settings: 3D7, 72 h; procedure, shortened: as §1
[3] = Selectivity index, ratio of IC50 for african green monkey Vero cells to IC50 for Plasmodium falciparum; assay type: toxicity, cell-based; settings: read-out: Ratio IC50
Procedure, shortened: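 SI = CC50/IC50. CC50 was measured in Vero monkey kidney cells (C1008) by MTT after 72 h exposure to compound dilutions, using nonlinear regression. IC50 came from a 72 h SYBR Green I fluorescence assay in P. falciparum (1.0% parasitized cells, 0.8% parasitaemia, mostly ring stages, 37 °C, 5% CO2). Those values came from logit regression.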

[4] = tested on: Plasmodium yoelii; test: Inhibition of beta hematin formation in Plasmodium yoelii infected swiss mouse RBC after 16 hrs; assay type: functional, organism-based
Procedure, shortened: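 Source material was plasma from male Swiss mice (15–20 g) inoculated with 1 × 10⁵ P. yoelii-infected RBCs. Blood was taken by cardiac puncture at 50% parasitemia into 2.0% citrate and centrifuged. The 1.0 mL mix held 100 mM sodium acetate pH 5.1, plasma, hemin substrate and compound at […]. It ran in triplicate for 16 h at 37 °C with rotary shaking. The washed β-hematin pellet was dissolved in NaOH and read at 400 nm. IC50 came from nonlinear regression.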

[5] = Inhibition of hydrogen peroxide-mediated hemin decomposition assessed as remaining hemin level at 20 uM after 30 mins by […] (reference value: 43%); assay type: functional
Procedure, shortened: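 Hemin (in 0.1 N NaOH) was mixed with BSA in 0.2 M sodium acetate pH 5.1 and compound, then equilibrated for 10 min at room temperature. The reaction was started with 20 mM H2O2 and ran 30 min at room temperature. Read-out was the decrease in Soret absorbance at 405 nm, reported as % hemin remaining. Controls used water instead of H2O2. Data are the mean of three experiments in triplicate.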

[6] = Plasmodium falciparum, K1, 72 h, read-out: IC50

Structure (SMILES)	IC50 [1, 6] [nM]	IC50 [2] [nM]	selectivity ratio [3]	IC50 [4] [µg/mL]	Activity [5] [%]	IC50 [1]
O=C(/C(=C/c1cccc([N+](=O)[O-])c1)Oc1ccc(/C=N/Nc2ccnc3cc(Cl)ccc23)cc1)c1ccc(Cl)cc1	315	128	1340	5.72 (≈ 9.8 µM)	–	–
CCN(CC)CCCC(C)Nc1ccnc2cc(Cl)ccc12 (configuration not stated) [CHLOROQUINE]	–	–	–	3.75 (≈ 11.7 µM)	65	–
Cc1ccc(/C=C(\Oc2ccc(/C=N/Nc3ccnc4cc(Cl)ccc34)cc2)C(=O)c2ccc(Cl)cc2)cc1	97.9	112	1620	5.58 (≈ 10.1 µM)	–	–
O=C(/C(=C/c1ccccc1)Oc1ccc(/C=N/Nc2ccnc3cc(Cl)ccc23)cc1)c1ccc(Cl)cc1	110	78.8	2360	5.66 (≈ 10.5 µM)	–	–
O=C(/C(=C/c1ccoc1)Oc1ccc(/C=N/Nc2ccnc3cc(Cl)ccc23)cc1)c1ccc(Cl)cc1	115	57.3	962	3.74 (≈ 7.08 µM)	53	–
COc1ccc(/C=C(\Oc2ccc(/C=N/Nc3ccnc4cc(Cl)ccc34)cc2)C(=O)c2ccc(Cl)cc2)cc1OC	97.8	84	1440	3.46 (≈ 5.78 µM)	59	–
COc1ccc(OC)c(/C=C(\Oc2ccc(/C=N/Nc3ccnc4cc(Cl)ccc34)cc2)C(=O)c2ccc(Cl)cc2)c1	125	250	669	25 (≈ 41.8 µM)	–	–
COc1ccc(/C=C(\Oc2ccc(/C=N/Nc3ccnc4cc(Cl)ccc34)cc2)C(=O)c2ccc(Cl)cc2)cc1	96.9	48.1	2050	17.6 (≈ 31 µM)	–	–
O=C(/C(=C/c1ccc(F)cc1)Oc1ccc(/C=N/Nc2ccnc3cc(Cl)ccc23)cc1)c1ccc(Cl)cc1	102	29.1	6200	15.6 (≈ 28 µM)	–	–
O=C(/C(=C/c1ccc(Cl)cc1)Oc1ccc(/C=N/Nc2ccnc3cc(Cl)ccc23)cc1)c1ccc(Cl)cc1	199	145	1210	8.38 (≈ 14.6 µM)	–	–
COc1cc(OC)c(OC)cc1/C=C(\Oc1ccc(/C=N/Nc2ccnc3cc(Cl)ccc23)cc1)C(=O)c1ccc(Cl)cc1	89.5	90.5	728	10.6 (≈ 16.9 µM)	–	–
O=C(/C(=C/c1ccc(Cl)cc1Cl)Oc1ccc(/C=N/Nc2ccnc3cc(Cl)ccc23)cc1)c1ccc(Cl)cc1	–	295	560	5.91 (≈ 9.73 µM)	–	Not Active
O=C(COc1ccc(/C=N/Nc2ccnc3cc(Cl)ccc23)cc1)c1ccc(Cl)cc1	126	36.7	800	16.4 (≈ 36.4 µM)	–	–
COc1cc(/C=C(\Oc2ccc(/C=N/Nc3ccnc4cc(Cl)ccc34)cc2)C(=O)c2ccc(Cl)cc2)cc(OC)c1OC	123	95.3	970	10.8 (≈ 17.2 µM)	–	–
O=C(/C(=C/c1ccc(F)cc1F)Oc1ccc(/C=N/Nc2ccnc3cc(Cl)ccc23)cc1)c1ccc(Cl)cc1	170	139	1040	–	–	–
O=C(/C(=C/c1ccc([N+](=O)[O-])cc1)Oc1ccc(/C=N/Nc2ccnc3cc(Cl)ccc23)cc1)c1ccc(Cl)cc1	–	> 500	–	12.8 (≈ 21.9 µM)	–	Not Active
COc1ccc(/C=C(\Oc2ccc(/C=N/Nc3ccnc4cc(Cl)ccc34)cc2)C(=O)c2ccc(Cl)cc2)c(OC)c1OC	82.9	124	837	3.52 (≈ 5.6 µM)	63	–
